# Measured values from ChEMBL document CHEMBL4689842, “EUbOPEN Chemogenomics Library wave 1” (2021).
# System: Fibroblast
# Assay: Multiplex assay against human fibroblast
# Assay type: toxicity, cell-based
# Outline: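 Phenotypes for tubulin, mitochondrial mass and membrane permeability are expressed as per cents of healthy-nucleus cells. Cells were stained live at seeding with Hoechst33342, BioTracker Green Microtubule Cytoskeleton Dye, MitoTracker Red and Annexin V Alexa Fluor 680, then imaged after compound addition on a CQ1 microscope at 37°C and 5% CO2. Machine-learning gating in CellPathfinder separated Hoechst high-intensity objects from normal cells, divided normal cells by nuclear state (healthy, pyknosed, fragmented) and divided pyknosed cells into mitotic or apoptotic.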
# [1] = 12 h, 1 µM, compound concentration 1 uM, replicate 1
# [2] = 12 h, 1 µM, compound concentration 1 uM, replicate 2
# [3] = 12 h, 10 µM, compound concentration 10 uM, replicate 1
# [4] = 12 h, 10 µM, compound concentration 10 uM, replicate 2
# [5] = 24 h, 1 µM, compound concentration 1 uM, replicate 1
# [6] = 24 h, 1 µM, compound concentration 1 uM, replicate 2
# [7] = 24 h, 10 µM, compound concentration 10 uM, replicate 1
# [8] = 24 h, 10 µM, compound concentration 10 uM, replicate 2
# [9] = 48 h, 1 µM, compound concentration 1 uM, replicate 1
# [10] = 48 h, 1 µM, compound concentration 1 uM, replicate 2
# [11] = 48 h, 10 µM, compound concentration 10 uM, replicate 1
# [12] = 48 h, 10 µM, compound concentration 10 uM, replicate 2
smiles,measurement,setting,value
Cc1cc(C)cc(-c2cnc3cc(Cl)c(-c4cccc(O)c4)cc3c2OCCCN)c1,Population Apoptotic (%),[1],44%
same,Population Fragmented Nuclei (%),[1],38%
same,Population Healthy Nuclei (%),[1],26%
same,Population Hoechst High Intensity Objects (%),[1],16%
same,Population Membrane Permeable-Phenotype (%),[1],38%
same,Population Mitochondria Different-Phenotype (%),[1],30%
same,Population Mitotic Cells (%),[1],55%
same,Population Normal (%),[1],83%
same,Population Pyknosed Nuclei (%),[1],36%
same,Population Tubulin-Different-Phenotype (%),[1],61%
same,Total Cell Count,[1],60
same,Population Fragmented Nuclei (%),[2],11%
same,Population Healthy Nuclei (%),[2],72%
same,Population Hoechst High Intensity Objects (%),[2],10%
same,Population Membrane Permeable-Phenotype (%),[2],2%
same,Population Mitochondria Different-Phenotype (%),[2],82%
same,Population Normal (%),[2],90%
same,Population Pyknosed Nuclei (%),[2],16%
same,Population Tubulin-Different-Phenotype (%),[2],56%
same,Total Cell Count,[2],68
same,Population Apoptotic (%),[3],33%
same,Population Fragmented Nuclei (%),[3],31%
same,Population Healthy Nuclei (%),[3],10%
same,Population Hoechst High Intensity Objects (%),[3],11%
same,Population Membrane Permeable-Phenotype (%),[3],53%
same,Population Mitochondria Different-Phenotype (%),[3],7%
same,Population Mitotic Cells (%),[3],66%
same,Population Normal (%),[3],88%
same,Population Pyknosed Nuclei (%),[3],57%
same,Population Tubulin-Different-Phenotype (%),[3],100%
same,Total Cell Count,[3],135
same,Population Apoptotic (%),[4],70%
same,Population Fragmented Nuclei (%),[4],16%
same,Population Healthy Nuclei (%),[4],32%
same,Population Hoechst High Intensity Objects (%),[4],8%
same,Population Membrane Permeable-Phenotype (%),[4],90%
same,Population Mitochondria Different-Phenotype (%),[4],95%
same,Population Mitotic Cells (%),[4],29%
same,Population Normal (%),[4],91%
same,Population Pyknosed Nuclei (%),[4],50%
same,Total Cell Count,[4],60
same,Population Apoptotic (%),[5],40%
same,Population Fragmented Nuclei (%),[5],54%
same,Population Healthy Nuclei (%),[5],22%
same,Population Hoechst High Intensity Objects (%),[5],21%
same,Population Membrane Permeable-Phenotype (%),[5],10%
same,Population Mitochondria Different-Phenotype (%),[5],10%
same,Population Mitotic Cells (%),[5],60%
same,Population Normal (%),[5],78%
same,Population Pyknosed Nuclei (%),[5],22%
same,Population Tubulin-Different-Phenotype (%),[5],20%
same,Total Cell Count,[5],56
same,Population Apoptotic (%),[6],62%
same,Population Fragmented Nuclei (%),[6],11%
same,Population Healthy Nuclei (%),[6],75%
same,Population Hoechst High Intensity Objects (%),[6],3%
same,Population Membrane Permeable-Phenotype (%),[6],2%
same,Population Mitochondria Different-Phenotype (%),[6],78%
same,Population Mitotic Cells (%),[6],37%
same,Population Normal (%),[6],96%
same,Population Pyknosed Nuclei (%),[6],13%
same,Population Tubulin-Different-Phenotype (%),[6],28%
same,Total Cell Count,[6],66
same,Population Apoptotic (%),[7],38%
same,Population Fragmented Nuclei (%),[7],28%
same,Population Healthy Nuclei (%),[7],16%
same,Population Hoechst High Intensity Objects (%),[7],12%
same,Population Membrane Permeable-Phenotype (%),[7],54%
same,Population Mitochondria Different-Phenotype (%),[7],4%
same,Population Mitotic Cells (%),[7],61%
same,Population Normal (%),[7],87%
same,Population Pyknosed Nuclei (%),[7],54%
same,Population Tubulin-Different-Phenotype (%),[7],90%
same,Total Cell Count,[7],149
same,Population Apoptotic (%),[8],93%
same,Population Fragmented Nuclei (%),[8],24%
same,Population Healthy Nuclei (%),[8],3%
same,Population Hoechst High Intensity Objects (%),[8],7%
same,Population Membrane Permeable-Phenotype (%),[8],50%
same,Population Mitochondria Different-Phenotype (%),[8],50%
same,Population Mitotic Cells (%),[8],6%
same,Population Normal (%),[8],92%
same,Population Pyknosed Nuclei (%),[8],72%
same,Population Tubulin-Different-Phenotype (%),[8],50%
same,Total Cell Count,[8],63
same,Population Apoptotic (%),[9],64%
same,Population Fragmented Nuclei (%),[9],37%
same,Population Healthy Nuclei (%),[9],33%
same,Population Hoechst High Intensity Objects (%),[9],20%
same,Population Membrane Permeable-Phenotype (%),[9],37%
same,Population Mitochondria Different-Phenotype (%),[9],37%
same,Population Mitotic Cells (%),[9],35%
same,Population Normal (%),[9],80%
same,Population Pyknosed Nuclei (%),[9],29%
same,Population Tubulin-Different-Phenotype (%),[9],56%
same,Total Cell Count,[9],60
same,Population Apoptotic (%),[10],75%
same,Population Fragmented Nuclei (%),[10],41%
same,Population Healthy Nuclei (%),[10],54%
same,Population Hoechst High Intensity Objects (%),[10],17%
same,Population Membrane Permeable-Phenotype (%),[10],22%
same,Population Mitochondria Different-Phenotype (%),[10],9%
same,Population Mitotic Cells (%),[10],25%
same,Population Normal (%),[10],82%
same,Population Pyknosed Nuclei (%),[10],4%
same,Population Tubulin-Different-Phenotype (%),[10],62%
same,Total Cell Count,[10],117
same,Population Apoptotic (%),[11],56%
same,Population Fragmented Nuclei (%),[11],45%
same,Population Healthy Nuclei (%),[11],28%
same,Population Hoechst High Intensity Objects (%),[11],39%
same,Population Membrane Permeable-Phenotype (%),[11],37%
same,Population Mitochondria Different-Phenotype (%),[11],7%
same,Population Mitotic Cells (%),[11],44%
same,Population Normal (%),[11],60%
same,Population Pyknosed Nuclei (%),[11],26%
same,Population Tubulin-Different-Phenotype (%),[11],81%
same,Total Cell Count,[11],157
same,Population Apoptotic (%),[12],93%
same,Population Fragmented Nuclei (%),[12],39%
same,Population Healthy Nuclei (%),[12],43%
same,Population Hoechst High Intensity Objects (%),[12],31%
same,Population Membrane Permeable-Phenotype (%),[12],12%
same,Population Mitochondria Different-Phenotype (%),[12],82%
same,Population Mitotic Cells (%),[12],6%
same,Population Normal (%),[12],68%
same,Population Pyknosed Nuclei (%),[12],16%
same,Population Tubulin-Different-Phenotype (%),[12],92%
same,Total Cell Count,[12],129
c1cn2cc(-c3ccc4cn[nH]c4c3)nc(Nc3ccc(N4CCOCC4)cc3)c2n1 [ENTOSPLETINIB],Population Apoptotic (%),[1],60%
same,Population Fragmented Nuclei (%),[1],23%
same,Population Healthy Nuclei (%),[1],36%
same,Population Hoechst High Intensity Objects (%),[1],14%
same,Population Membrane Permeable-Phenotype (%),[1],20%
same,Population Mitochondria Different-Phenotype (%),[1],12%
same,Population Mitotic Cells (%),[1],39%
same,Population Normal (%),[1],85%
same,Population Pyknosed Nuclei (%),[1],40%
same,Population Tubulin-Different-Phenotype (%),[1],52%
same,Total Cell Count,[1],81
same,Population Apoptotic (%),[2],40%
same,Population Fragmented Nuclei (%),[2],16%
same,Population Healthy Nuclei (%),[2],73%
same,Population Hoechst High Intensity Objects (%),[2],5%
same,Population Membrane Permeable-Phenotype (%),[2],10%
same,Population Mitochondria Different-Phenotype (%),[2],23%
same,Population Mitotic Cells (%),[2],60%
same,Population Normal (%),[2],94%
same,Population Pyknosed Nuclei (%),[2],9%
same,Population Tubulin-Different-Phenotype (%),[2],25%
same,Total Cell Count,[2],59
same,Population Apoptotic (%),[3],51%
same,Population Fragmented Nuclei (%),[3],24%
same,Population Healthy Nuclei (%),[3],3%
same,Population Hoechst High Intensity Objects (%),[3],41%
same,Population Membrane Permeable-Phenotype (%),[3],14%
same,Population Mitochondria Different-Phenotype (%),[3],4%
same,Population Mitotic Cells (%),[3],48%
same,Population Normal (%),[3],58%
same,Population Pyknosed Nuclei (%),[3],72%
same,Population Tubulin-Different-Phenotype (%),[3],23%
same,Total Cell Count,[3],1163
same,Population Apoptotic (%),[4],92%
same,Population Fragmented Nuclei (%),[4],30%
same,Population Healthy Nuclei (%),[4],2%
same,Population Hoechst High Intensity Objects (%),[4],25%
same,Population Membrane Permeable-Phenotype (%),[4],21%
same,Population Mitochondria Different-Phenotype (%),[4],82%
same,Population Mitotic Cells (%),[4],7%
same,Population Normal (%),[4],74%
same,Population Pyknosed Nuclei (%),[4],67%
same,Population Tubulin-Different-Phenotype (%),[4],78%
same,Total Cell Count,[4],56
same,Population Apoptotic (%),[5],60%
same,Population Fragmented Nuclei (%),[5],25%
same,Population Healthy Nuclei (%),[5],57%
same,Population Hoechst High Intensity Objects (%),[5],11%
same,Population Membrane Permeable-Phenotype (%),[5],23%
same,Population Mitochondria Different-Phenotype (%),[5],7%
same,Population Mitotic Cells (%),[5],40%
same,Population Normal (%),[5],88%
same,Population Pyknosed Nuclei (%),[5],16%
same,Population Tubulin-Different-Phenotype (%),[5],51%
same,Total Cell Count,[5],102
same,Population Apoptotic (%),[6],14%
same,Population Fragmented Nuclei (%),[6],14%
same,Population Healthy Nuclei (%),[6],74%
same,Population Hoechst High Intensity Objects (%),[6],4%
same,Population Membrane Permeable-Phenotype (%),[6],17%
same,Population Mitochondria Different-Phenotype (%),[6],15%
same,Population Mitotic Cells (%),[6],85%
same,Population Normal (%),[6],95%
same,Population Pyknosed Nuclei (%),[6],11%
same,Population Tubulin-Different-Phenotype (%),[6],21%
same,Total Cell Count,[6],78
same,Population Apoptotic (%),[7],48%
same,Population Fragmented Nuclei (%),[7],22%
same,Population Healthy Nuclei (%),[7],3%
same,Population Hoechst High Intensity Objects (%),[7],44%
same,Population Membrane Permeable-Phenotype (%),[7],23%
same,Population Mitochondria Different-Phenotype (%),[7],4%
same,Population Mitotic Cells (%),[7],51%
same,Population Normal (%),[7],55%
same,Population Pyknosed Nuclei (%),[7],74%
same,Population Tubulin-Different-Phenotype (%),[7],47%
same,Total Cell Count,[7],1126
same,Population Apoptotic (%),[8],89%
same,Population Fragmented Nuclei (%),[8],33%
same,Population Healthy Nuclei (%),[8],2%
same,Population Hoechst High Intensity Objects (%),[8],26%
same,Population Membrane Permeable-Phenotype (%),[8],8%
same,Population Mitochondria Different-Phenotype (%),[8],36%
same,Population Mitotic Cells (%),[8],10%
same,Population Normal (%),[8],73%
same,Population Pyknosed Nuclei (%),[8],64%
same,Population Tubulin-Different-Phenotype (%),[8],20%
same,Total Cell Count,[8],65
same,Population Apoptotic (%),[9],75%
same,Population Fragmented Nuclei (%),[9],29%
same,Population Healthy Nuclei (%),[9],65%
same,Population Hoechst High Intensity Objects (%),[9],15%
same,Population Membrane Permeable-Phenotype (%),[9],18%
same,Population Mitochondria Different-Phenotype (%),[9],6%
same,Population Mitotic Cells (%),[9],25%
same,Population Normal (%),[9],84%
same,Population Pyknosed Nuclei (%),[9],4%
same,Population Tubulin-Different-Phenotype (%),[9],39%
same,Total Cell Count,[9],104
same,Population Apoptotic (%),[10],33%
same,Population Fragmented Nuclei (%),[10],28%
same,Population Healthy Nuclei (%),[10],68%
same,Population Hoechst High Intensity Objects (%),[10],11%
same,Population Membrane Permeable-Phenotype (%),[10],9%
same,Population Mitochondria Different-Phenotype (%),[10],1%
same,Population Mitotic Cells (%),[10],66%
same,Population Normal (%),[10],88%
same,Population Pyknosed Nuclei (%),[10],2%
same,Population Tubulin-Different-Phenotype (%),[10],50%
same,Total Cell Count,[10],116
same,Population Apoptotic (%),[11],43%
same,Population Fragmented Nuclei (%),[11],14%
same,Population Healthy Nuclei (%),[11],4%
same,Population Hoechst High Intensity Objects (%),[11],47%
same,Population Membrane Permeable-Phenotype (%),[11],14%
same,Population Mitochondria Different-Phenotype (%),[11],0%
same,Population Mitotic Cells (%),[11],56%
same,Population Normal (%),[11],52%
same,Population Pyknosed Nuclei (%),[11],80%
same,Population Tubulin-Different-Phenotype (%),[11],17%
same,Total Cell Count,[11],1093
same,Population Apoptotic (%),[12],82%
same,Population Fragmented Nuclei (%),[12],24%
same,Population Healthy Nuclei (%),[12],6%
same,Population Hoechst High Intensity Objects (%),[12],64%
same,Population Membrane Permeable-Phenotype (%),[12],12%
same,Population Mitochondria Different-Phenotype (%),[12],12%
same,Population Mitotic Cells (%),[12],17%
same,Population Normal (%),[12],35%
same,Population Pyknosed Nuclei (%),[12],69%
same,Population Tubulin-Different-Phenotype (%),[12],46%
same,Total Cell Count,[12],1794
